According to ChEMBL document CHEMBL2375220, “Bispyrimidines as potent histamine H(4) receptor ligands: delineation of structure-activity relationships and detailed H(4) receptor binding mode” (J Med Chem, 2013):
Converted amounts (≈) assume the structure as drawn. Values belong to the molecule of their own block, whether it stands above or below them.

What was measured:
Histamine H4 receptor [1] = biological target: T1, Histamine H4 receptor (Homo sapiens, UniProt Q9H3N8); assay: Displacement of [3H]histamine displacement from human recombinant histamine H4 receptor expressed in […] cells after 45 mins; assay type: cell-based, SK-N-MC
[2] = Half life in human liver microsomes; assay type: ADME, Microsome
[3] = Aqueous solubility of the compound at pH 6.8 by automated polarized light microscopy analysis; assay type: physicochemical
Summary of the method: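 Aqueous solubility at pH 6.8, measured by precipitation from DMSO solution and reported in μg/mL.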

[4] = Half life in mouse liver microsomes; assay type: ADME, Microsome
Histamine H4 receptor [5] = biological target: T1, Histamine H4 receptor; assay: Displacement of [3H]histamine displacement from human histamine H4 receptor expressed in […] cells after 60 mins; assay type: cell-based, SK-N-MC
Summary of the method: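 Affinity at the human H4 receptor, from displacement of [3H]histamine binding. Reported as pKi, the mean ± SEM of at least three independent determinations.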

SMILES: CC(C)CNc1cc(N2CCN(C)CC2)nc(N)n1
Ki (Histamine H4 receptor [1]): 3.16 nM | half-life [2]: > 120 min | solubility [3]: > 64 µg/mL | half-life [4]: 4 min

SMILES: CC(C)CNc1cc(NCCNc2cc(-c3ccccc3)nc(N)n2)ncn1
Ki (Histamine H4 receptor [5]): 501 nM

SMILES: CC(C)CCc1cc(N(C)CCNc2ccnc(N)n2)nc(N)n1
half-life [2]: 82 min | Ki (Histamine H4 receptor [5]): 10 nM | solubility [3]: > 83 µg/mL | half-life [4]: 8 min

SMILES: CC(C)CNc1nccc(NCCN(C)c2cc(-c3ccccc3)nc(N)n2)n1
Ki (Histamine H4 receptor [5]): 31.6 nM

SMILES: CN(CCNc1cc(-c2ccccc2)nc(N)n1)c1ccnc(N)n1
Ki (Histamine H4 receptor [5]): 79.4 nM

SMILES: CN(CCNc1ccnc(N)n1)C(=O)c1cc2cc(Cl)ccc2[nH]1
Ki (Histamine H4 receptor [5]): 3160 nM

SMILES: CC(C)CNc1cc(NCCNc2ccnc(N)n2)nc(N)n1
Ki (Histamine H4 receptor [5]): 79.4 nM

SMILES: CC(C)CCc1cc(NCCNc2ccnc(N)n2)nc(N)n1
half-life [2]: > 120 min | Ki (Histamine H4 receptor [5]): 25.1 nM | solubility [3]: > 79 µg/mL | half-life [4]: 18 min

SMILES: CC(C)CCc1cc(NCCNc2cc(-c3ccccc3)nc(N)n2)nc(N)n1
Ki (Histamine H4 receptor [5]): 398 nM

SMILES: Nc1nc(NCCNc2ccncn2)cc(-c2ccccc2)n1
Ki (Histamine H4 receptor [5]): 2000 nM

SMILES: CC(C)CCc1cc(NCCNc2cc(Cl)nc(N)n2)nc(N)n1
Ki (Histamine H4 receptor [5]): 631 nM

SMILES: CC(C)CNc1nccc(NCCNc2cc(-c3ccccc3)nc(N)n2)n1
Ki (Histamine H4 receptor [5]): 79.4 nM

SMILES: CC(C)CNc1nccc(NCCNc2cc(-c3cccc(Cl)c3)nc(N)n2)n1
Ki (Histamine H4 receptor [5]): 50.1 nM

SMILES: CC(C)CNc1nccc(NCCNc2ccnc(N)n2)n1
Ki (Histamine H4 receptor [5]): 79.4 nM

SMILES: CC(C)CNc1cc(NCCNc2ccnc(N)n2)ncn1
Ki (Histamine H4 receptor [5]): 1000 nM

SMILES: CC(C)CNc1nccc(NCCN(C)c2cc(-c3cccc(Cl)c3)nc(N)n2)n1
Ki (Histamine H4 receptor [5]): 50.1 nM

SMILES: CC(C)CCc1cc(N2CCN(C)CC2)nc(N)n1
Ki (Histamine H4 receptor [1]): 3.16 nM | half-life [2]: 61 min | solubility [3]: > 62 µg/mL | half-life [4]: < 2 min

SMILES: CN1CCN(c2cc(-c3ccccc3)nc(N)n2)CC1
Ki (Histamine H4 receptor [1]): 7.94 nM | half-life [2]: 43 min | solubility [3]: 61 µg/mL (≈ 226 µM) | half-life [4]: 4 min

SMILES: CN1CCN(c2cc(-c3ccc(Cl)cc3)nc(N)n2)CC1
Ki (Histamine H4 receptor [1]): 3.16 nM

SMILES: CN1CCN(C(=O)c2cc3cc(Cl)ccc3[nH]2)CC1 [JNJ-7777120]
half-life [2]: > 45 min | solubility [3]: 58 µg/mL (≈ 209 µM) | half-life [4]: 2 min

The next lines start with the values.

half-life [2]: 101 min | Ki (Histamine H4 receptor [5]): 39.8 nM | solubility [3]: > 84 µg/mL | half-life [4]: 23 min
SMILES: CC(C)CNc1cc(N(C)CCNc2ccnc(N)n2)nc(N)n1

Ki (Histamine H4 receptor [5]): 1260 nM
SMILES: Nc1nccc(NCCNC(=O)c2cc3ccccc3[nH]2)n1

Ki (Histamine H4 receptor [5]): 316 nM
SMILES: Nc1nccc(NCCNC(=O)c2cc3cc(Cl)ccc3[nH]2)n1

Ki (Histamine H4 receptor [5]): 10000 nM
SMILES: CN(CCNc1ccnc(N)n1)C(=O)c1cc2ccccc2[nH]1

Ki (Histamine H4 receptor [5]): 794 nM
SMILES: Nc1nccc(NCCNc2ccnc(N)n2)n1

half-life [2]: 51 min | Ki (Histamine H4 receptor [5]): 6.31 nM | solubility [3]: > 76 µg/mL | half-life [4]: 9 min
SMILES: Nc1nccc(NCCNc2cc(-c3cccc(Cl)c3)nc(N)n2)n1

Ki (Histamine H4 receptor [5]): 1000 nM
SMILES: Nc1nc(NCCNc2cc(-c3ccccc3)nc(N)n2)cc(-c2ccccc2)n1

Ki (Histamine H4 receptor [5]): 3160 nM
SMILES: CC(C)CNc1cc(NCCNc2cc(-c3ccccc3)nc(N)n2)nc(N)n1

Ki (Histamine H4 receptor [5]): 39.8 nM
SMILES: Cc1nccc(NCCNc2cc(-c3ccccc3)nc(N)n2)n1

Ki (Histamine H4 receptor [5]): 2510 nM
SMILES: Nc1nc(Cl)cc(NCCNc2cc(-c3ccccc3)nc(N)n2)n1

Ki (Histamine H4 receptor [5]): 1260 nM
SMILES: CC(C)CNc1nc(NCCNc2ccnc(N)n2)cc(-c2ccccc2)n1

Ki (Histamine H4 receptor [5]): 10 nM
SMILES: CN(CCNc1ccnc(N)n1)c1cc(-c2ccccc2)nc(N)n1

Ki (Histamine H4 receptor [1]): 7.94 nM
SMILES: Nc1nccc(NCCNc2cc(-c3ccccc3)nc(N)n2)n1
